Source: ChEMBL document CHEMBL1151465, “Interactions of methylene blue with human disulfide reductases and their orthologues from Plasmodium falciparum” (Antimicrob Agents Chemother, 2008)

Tests used:
[1] = Dissociation constant, pKa of the compound; type: physicochemical
[2] = Solubility in 100 mM phosphate buffer at pH 7.0; type: physicochemical
Plasmodium falciparum = experiment: Antiplasmodial activity after 42 hrs against chloroquine-resistant Plasmodium falciparum K1 treated for 6 hrs by Giemsa stain; type: functional, organism-based
Albumin = Albumin (Bos taurus, UniProt P02769); experiment: Binding affinity to bovine serum albumin by fluorescence spectroscopy; type: ADME; conditions: read-out: Kdiss
Chain of Albumin (P02769 whole entry): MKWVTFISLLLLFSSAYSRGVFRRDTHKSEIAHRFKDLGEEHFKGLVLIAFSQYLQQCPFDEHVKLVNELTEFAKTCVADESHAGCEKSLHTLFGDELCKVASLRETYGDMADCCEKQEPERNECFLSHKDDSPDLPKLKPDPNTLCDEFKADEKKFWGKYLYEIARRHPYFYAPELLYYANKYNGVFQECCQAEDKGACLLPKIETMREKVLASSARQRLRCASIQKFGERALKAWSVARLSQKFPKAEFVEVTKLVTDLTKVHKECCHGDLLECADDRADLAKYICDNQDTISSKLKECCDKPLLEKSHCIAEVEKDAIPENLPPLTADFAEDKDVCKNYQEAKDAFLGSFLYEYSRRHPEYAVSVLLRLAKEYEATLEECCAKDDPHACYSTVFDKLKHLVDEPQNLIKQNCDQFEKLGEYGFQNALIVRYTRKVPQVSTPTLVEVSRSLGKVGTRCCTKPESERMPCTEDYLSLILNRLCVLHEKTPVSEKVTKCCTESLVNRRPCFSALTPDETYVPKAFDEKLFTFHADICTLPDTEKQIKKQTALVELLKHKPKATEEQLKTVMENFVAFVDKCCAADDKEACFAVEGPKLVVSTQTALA

[3] = Stability at pH 5.0; type: physicochemical; conditions: buffer
[4] = target: T1, Glutathione reductase, mitochondrial (Homo sapiens, UniProt P00390); experiment: Inhibition of human recombinant glutathione reductase at pH 6.9
T1 sequence (P00390 whole entry): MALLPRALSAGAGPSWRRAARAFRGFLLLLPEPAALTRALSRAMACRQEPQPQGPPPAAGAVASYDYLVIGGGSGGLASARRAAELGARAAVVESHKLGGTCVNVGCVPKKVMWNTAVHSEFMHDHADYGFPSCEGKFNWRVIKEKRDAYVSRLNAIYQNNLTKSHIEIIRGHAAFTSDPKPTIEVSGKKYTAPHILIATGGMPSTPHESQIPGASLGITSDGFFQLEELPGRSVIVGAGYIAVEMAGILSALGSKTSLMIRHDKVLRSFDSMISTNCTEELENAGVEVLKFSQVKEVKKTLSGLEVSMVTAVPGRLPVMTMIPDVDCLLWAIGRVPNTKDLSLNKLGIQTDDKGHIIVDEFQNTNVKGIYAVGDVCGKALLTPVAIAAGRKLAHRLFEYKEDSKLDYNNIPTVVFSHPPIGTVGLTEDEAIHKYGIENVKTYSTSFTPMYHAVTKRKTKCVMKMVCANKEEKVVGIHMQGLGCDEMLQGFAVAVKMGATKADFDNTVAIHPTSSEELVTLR
Outline: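 Recombinant human GR was assayed with its physiological disulfide substrate at 10 mU/ml enzyme and 25°C. The buffer was 47 mM potassium phosphate, 1 mM EDTA and 200 mM KCl at pH 6.9, with NADPH as reductant. MB came from stocks in water. IC50 values were treated as Ki, assuming noncompetitive inhibition.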

[5] = Inhibition of human recombinant glutathione reductase C58A mutant expressed in Escherichia coli SG5 at pH 6.9
[6] = Inhibition of human recombinant glutathione reductase C63A mutant expressed in Escherichia coli SG5 at pH 6.9
[7] = Inhibition of human recombinant glutathione reductase C58A/C63A mutant expressed in Escherichia coli SG5 at pH 6.9
[8] = target: T2, Thioredoxin reductase 1, cytoplasmic (Homo sapiens, UniProt Q16881); experiment: Inhibition of human recombinant TrxR1 at pH 7.4
T2 sequence (Q16881 whole entry): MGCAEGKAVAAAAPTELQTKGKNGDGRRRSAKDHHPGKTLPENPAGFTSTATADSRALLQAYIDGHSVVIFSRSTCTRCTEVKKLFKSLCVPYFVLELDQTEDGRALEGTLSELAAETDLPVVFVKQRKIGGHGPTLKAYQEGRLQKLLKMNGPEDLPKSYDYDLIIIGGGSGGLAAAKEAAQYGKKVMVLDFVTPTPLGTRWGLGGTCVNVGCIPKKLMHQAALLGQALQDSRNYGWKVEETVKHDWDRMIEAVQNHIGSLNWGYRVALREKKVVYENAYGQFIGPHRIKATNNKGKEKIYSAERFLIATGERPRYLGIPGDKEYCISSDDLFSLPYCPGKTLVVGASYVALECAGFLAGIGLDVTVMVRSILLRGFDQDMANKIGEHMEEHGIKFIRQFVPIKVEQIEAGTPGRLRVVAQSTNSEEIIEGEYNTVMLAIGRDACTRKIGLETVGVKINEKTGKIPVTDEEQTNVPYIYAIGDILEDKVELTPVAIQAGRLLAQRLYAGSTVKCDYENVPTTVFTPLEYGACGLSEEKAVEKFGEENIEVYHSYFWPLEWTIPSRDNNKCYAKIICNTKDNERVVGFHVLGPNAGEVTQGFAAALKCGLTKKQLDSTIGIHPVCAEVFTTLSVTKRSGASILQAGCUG
Outline: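 Human TrxR (recombinant, or from placenta) was assayed at 10 mU/ml, 25°C, with its physiological substrate. The buffer was 100 mM potassium phosphate and 2 mM EDTA at pH 7.4, with NADPH as reductant. Routine measurements used His-tagged human thioredoxin 1 Cys73Ser. MB came from stocks in water. IC50 values were treated as Ki, assuming noncompetitive inhibition.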

[9] = target: T3, Dihydrolipoyl dehydrogenase, mitochondrial (Sus scrofa, UniProt P09623); experiment: Inhibition of pig recombinant dihydrolipoamide dehydrogenase at pH 7.3
T3 sequence (P09623 whole entry): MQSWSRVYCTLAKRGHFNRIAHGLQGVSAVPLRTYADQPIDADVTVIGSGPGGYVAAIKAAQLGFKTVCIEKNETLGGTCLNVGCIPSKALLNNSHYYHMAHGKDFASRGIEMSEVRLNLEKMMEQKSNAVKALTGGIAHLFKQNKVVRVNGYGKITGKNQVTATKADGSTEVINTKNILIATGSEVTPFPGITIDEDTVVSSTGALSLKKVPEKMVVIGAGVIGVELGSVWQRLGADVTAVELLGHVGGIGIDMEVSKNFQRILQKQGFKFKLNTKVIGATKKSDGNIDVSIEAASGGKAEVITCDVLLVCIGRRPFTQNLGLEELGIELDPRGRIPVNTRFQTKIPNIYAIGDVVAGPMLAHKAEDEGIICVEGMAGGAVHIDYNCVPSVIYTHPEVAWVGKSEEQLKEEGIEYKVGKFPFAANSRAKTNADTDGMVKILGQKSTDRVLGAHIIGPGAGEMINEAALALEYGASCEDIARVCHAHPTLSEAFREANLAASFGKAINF

[10] = Inhibition of Plasmodium falciparum glutathione reductase at pH 6.9
Outline: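 Recombinant P. falciparum GR, assayed at 25°C in 47 mM potassium phosphate, 1 mM EDTA, 200 mM KCl (pH 6.9). Physiological GSSG reduction was run with 10 mU/ml enzyme and NADPH. IC50 values were taken as Ki, assuming noncompetitive inhibition.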

[11] = Inhibition of Plasmodium falciparum thioredoxin reductase at pH 7.4
Outline: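 Recombinant P. falciparum TrxR, at 25°C in 100 mM potassium phosphate, 2 mM EDTA (pH 7.4). Cognate-substrate reaction was run with 10 mU/ml enzyme, NADPH and P. falciparum thioredoxin 1 as substrate. IC50 taken as Ki, assuming noncompetitive inhibition.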

[12] = target: T4, Dihydrolipoyl dehydrogenase (Plasmodium falciparum, UniProt Q6KCB6); experiment: Inhibition of Plasmodium falciparum recombinant dihydrolipoamide dehydrogenase at pH 7.3
T4 sequence (Q6KCB6 whole entry): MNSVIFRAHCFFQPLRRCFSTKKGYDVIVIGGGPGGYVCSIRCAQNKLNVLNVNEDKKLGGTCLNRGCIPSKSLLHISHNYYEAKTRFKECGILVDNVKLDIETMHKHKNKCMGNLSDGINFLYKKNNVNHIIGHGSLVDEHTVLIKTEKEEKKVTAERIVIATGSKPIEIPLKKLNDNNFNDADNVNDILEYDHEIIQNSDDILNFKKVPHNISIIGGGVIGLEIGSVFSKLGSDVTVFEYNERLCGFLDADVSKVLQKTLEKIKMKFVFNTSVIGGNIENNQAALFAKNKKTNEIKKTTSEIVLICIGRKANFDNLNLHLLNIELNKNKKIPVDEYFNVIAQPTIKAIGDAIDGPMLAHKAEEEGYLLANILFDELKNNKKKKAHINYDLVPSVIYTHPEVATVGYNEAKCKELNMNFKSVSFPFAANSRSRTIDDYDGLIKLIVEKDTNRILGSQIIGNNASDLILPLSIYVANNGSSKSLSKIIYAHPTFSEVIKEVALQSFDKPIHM

`CN(C)c1ccc2c(c1)Sc1cc(N(C)C)ccc1N2` [HYDROMETHYLTHIONINE] gave a pKa [1] of 4.5 and a solubility [2] of less than 50 µM.

With `CN(C)c1ccc2nc3ccc(N(C)C)cc3[s+]c2c1.[Cl-]` [METHYLENE BLUE ANHYDROUS] the EC50 (Plasmodium falciparum) was 0.0065 µM, the Kd (Albumin) was 2.9 µM and the Stability [3] was “Stable”. For the same compound, the IC50 [4] was 16.4 µM, the IC50 [5] was “Not Active” and the IC50 [6] was “Not Active”. For the same compound, the IC50 [7] was “Not Active”, the IC50 [8] was 30 µM and the IC50 [9] was greater than 1000 µM. It also gave an IC50 [10] of 5.4 µM, an IC50 [11] of 59 µM and an IC50 [12] greater than 1000 µM.
